# Measurements of several laboratories.
# Protocols differ between the studies behind these lines.
# Target: Tyrosine-protein kinase Blk (BLK, Homo sapiens, UniProt P51451)
Structure (SMILES),assay,conditions,remaining binding [%]
CNC(=O)[C@@H]1CC[C@@H](n2c(-c3ccc4cnccc4c3)nc3ccc(C(=O)NCc4cccc(C(N)=O)c4)cc32)C1,"binding, competition with immobilised ligand",1 µM,91
c1ccc(N2CCN(Cc3nc4ccccc4[nH]3)CC2)nc1,"cell-free assay, competition with immobilised ligand",1 µM,100
COc1ccnn2ncc(-c3ccnc(N(C)C)n3)c12,binding,1 µM,100
c1cncc(-c2cccc(Nc3nccc(NC4CCCCC4)n3)c2)c1,"binding, competition with immobilised ligand",10 µM,5.8
O=C(c1ccc(Nc2nccc(-c3cc4ccccc4s3)n2)cc1)N1CCC(N2CCCC2)CC1,"binding, competition with immobilised ligand",1 µM,100
CCN1CCN(Cc2ccc(C(=O)Nc3ccc(C)c(Oc4ccc5c(c4)CC(=O)N5)c3)cc2C(F)(F)F)CC1,"binding, competition with immobilised ligand",1 µM,93
C[C@@H]1CCN(c2nccc(-c3cnn4ncccc34)n2)C1,binding,1 µM,100
O=C(c1ccc(Nc2ncc(Cl)c(-c3ccc(Cl)s3)n2)cc1)N1CCC(N2CCCC2)CC1,"binding, competition with immobilised ligand",1 µM,100
N[C@H]1CCN(c2nccc(-c3cnn4ncccc34)n2)C1,binding,1 µM,100
CO[C@@H](C)c1c(Nc2ccc([C@H](N(C)C(=O)C3CCS(=O)(=O)CC3)C(F)(F)F)cc2)cnc2cc(Cl)nn12,"cell-free assay, competition with immobilised ligand",1 µM,87
CN(C)c1nccc(-c2cnn3ncccc23)n1,binding,1 µM,100
FC(F)(F)c1ccc2c(c1)nc(-c1cccnc1)n2C1CC1,"cell-free assay, competition with immobilised ligand",1 µM,96
Cc1cnn2ncc(-c3ccnc(N(C)C)n3)c2c1,binding,1 µM,28
COc1ccc2c(c1)O[C@H](c1ccc(OC)c(OC)c1)C[C@@H]2NC(=O)C1(c2ccc3c(c2)OC(F)(F)O3)CC1,"cell-free assay, competition with immobilised ligand",1 µM,100
F[C@@H]1CCN(c2nccc(-c3cnn4ncccc34)n2)C1,binding,1 µM,100
Cc1cnc(Nc2ccc(C(=O)N3CCC(N4CCCC4)CC3)cc2)nc1-c1cc2ccccc2s1,"binding, competition with immobilised ligand",1 µM,74
CN([C@@H]1CCc2c(CC(=O)O)c3cc(S(C)(=O)=O)ccc3n2C1)S(=O)(=O)c1ccc(F)cc1,"cell-free assay, competition with immobilised ligand",1 µM,99
FC(F)(F)Oc1cccc(-c2cnc3ccc(-c4ccncc4)nn23)c1,"cell-free assay, competition with immobilised ligand",5 µM,51
O=C(N1CCS(=O)(=O)CC1)N1C[C@H](c2ccc(OC(F)(F)F)cc2)C[C@H](c2nc(C3CC3)no2)C1,"cell-free assay, competition with immobilised ligand",1 µM,100
O=C(NCC1CCOCC1)c1n[nH]cc1NC(=O)c1c(F)cccc1F,"binding, competition with immobilised ligand",1 µM,100
CC1CCCN1c1nccc(-c2cnn3ncccc23)n1 (stereo not shown),binding,1 µM,100
Cc1c(C(=O)O)cc(-c2ccc(C3CCNCC3)cc2)c2ccc(-c3ccc(C(F)(F)F)cc3)cc12,"cell-free assay, competition with immobilised ligand",1 µM,100
